RanGTP-Imp inh – disruptors of Ran-importin-beta complex formation – biochemical, FRET, CFP-Ran, YFP-importin-beta, homogeneous, primary screen; hit rate 1.1% among 300,000; cell-free CFP-Ran/YFP-importin-beta FRET ratio; inhibition, % (test concentration not listed);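 active = more than half of the replicate wells show a fall in the fluorescence ratio signal beyond about 16%, limit read from the data, passing the limit was not always enough; inconclusive = exactly half of the replicate wells pass the set limit; inactive = fewer than half of replicates pass the limit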
Hck Nef HTS – blocks Nef-activated human Hck kinase. P08631. inhibition, % at 20 µM. hit rate 0.68% among 220,000. AID 463187. Recombinant Hck-YEEI plus Nef, Z-Lyte FRET kinase assay;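 active = Hck-Nef kinase inhibition above about 50%, limit read from the data; inactive = inhibition below that limit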
Target sequence (P08631 whole entry, looked up): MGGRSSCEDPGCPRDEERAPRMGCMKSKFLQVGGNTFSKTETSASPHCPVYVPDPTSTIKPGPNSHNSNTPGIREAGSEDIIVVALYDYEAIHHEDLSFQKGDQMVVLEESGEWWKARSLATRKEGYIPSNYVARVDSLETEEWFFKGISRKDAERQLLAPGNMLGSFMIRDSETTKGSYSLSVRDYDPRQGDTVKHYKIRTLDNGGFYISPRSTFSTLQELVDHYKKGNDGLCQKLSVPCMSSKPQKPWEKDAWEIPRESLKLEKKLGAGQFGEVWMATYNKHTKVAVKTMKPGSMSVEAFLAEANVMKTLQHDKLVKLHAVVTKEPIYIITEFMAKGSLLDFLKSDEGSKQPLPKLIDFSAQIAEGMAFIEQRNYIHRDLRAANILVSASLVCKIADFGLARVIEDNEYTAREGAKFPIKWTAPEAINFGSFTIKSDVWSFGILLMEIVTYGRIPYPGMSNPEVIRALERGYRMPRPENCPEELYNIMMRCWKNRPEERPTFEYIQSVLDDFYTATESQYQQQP
Runt-SMMHC FRET – blocks binding of human RUNX1 Runt domain to CBFb-SMMHC. hit rate 0.74% among 220,000. Cerulean-Runt/Venus-CBFb-SMMHC FRET ratio 530/480, 1 h. inhibition, % at 20 µM;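 active = mean inhibition across duplicate retests at 20 µM reaching about 50%, limit read from the data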;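 note: inhibitors lower the FRET ratio by blocking Runt binding to CBFb-SMMHC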
Runt-CBFb FRET – inhibitors of human RUNX1 Runt domain binding to CBFb | Q01196+Q13951 | Cerulean-Runt/Venus-CBFb FRET ratio 530/480, 1 h | inhibition, % at 20 µM | hit rate 0.46% among 220,000 | AID 1496;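 active = inhibition over about 50% at 20 µM in the single-dose screen, limit read from the data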
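Assay system: Cerulean-Runt domain fusion protein, energy donor; Signal: fluorescence energy transfer, 422 nm excitation, 530/480 nm emission; Timing: 1 h compound exposure, room temperature; Control set: unlabeled CBFb; Medium: Tris buffer pH 7.5 with salts and BSA; Compound: single test concentration of 20 µM, 1% DMSO final; Probe or stimulus: Venus-CBFb 100 nM.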
RUNX1 CBFb TR – Runt-CBFb binding inhibition; shares compounds with Runt-CBFb FRET; inhibition, % at 20 µM; TR-FRET RUNX1 Runt domain-CBFb binding; hit rate 20% among 480; in the data active = inhibition above about 40%
A number is an active result; – = inactive; ? = inconclusive; · = not tested or not shown. In the library only some 1.8% were active in any assay of this set; here they are far more common.

SMILES	RanGTP-Imp inh	Hck Nef HTS	Runt-SMMHC FRET	Runt-CBFb FRET	RUNX1 CBFb TR
S=C(c1ccc(Br)cc1)N1CCN(Cc2ccccc2)CC1	–	–	–	54	–
COc1ccc(CCn2c(N)c(C(=O)NCc3ccco3)c3nc4ccccc4nc32)cc1	57.6	–	78.7	57.7	–
COc1cccc2[nH]c3c(Cl)ncnc3c12	–	–	–	52	–
Cc1cc(O)c(Oc2cc(C)cc(O)c2O)c(O)c1	–	–	62.2	70.0	53.5
Cc1ccc(CNC(=O)CCCNS(=O)(=O)c2cccc3nonc23)cc1	–	–	–	–	·
CN(C(=O)c1ccccn1)c1nnc(-c2cccnc2)s1	·	–	–	82.1	–
CCNC(=S)N(Cc1cc2c(C)ccc(C)c2[nH]c1=O)C1CCCC1	–	–	–	59.6	–
CCOC(=O)C1CCCN(Cc2nc(Cc3ccccc3Cl)no2)C1 (stereo unspecified)	–	–	–	–	·
CCOC(=O)/C=C/C(=O)N1CCN(C(=O)/C=C/C(=O)OCC)CC1	–	–	–	–	·
O=C(O)c1ccc(N/N=C/c2ccncc2)cc1	–	·	·	·	·
Cc1sc2nc(CN3CCN(c4ccc(O)cc4)CC3)[nH]c(=O)c2c1C	?	–	–	54	63
COC(=O)/C(C#N)=C/c1c(Oc2cccc(C)c2C)nc2ccccn2c1=O	–	–	–	–	·
CCOC(=O)CN1NC2(CCCC(C)C2)NC1=S (stereo unspecified)	?	–	–	51	–
CC1(C)CC(=O)c2c(oc3cc(O)c(O)cc23)C1	–	–	–	52	–
Oc1ccc(C(=S)N2CCN(Cc3ccccc3)CC2)cc1	–	–	–	53	–
COc1ccc(C2C(C#N)=C(N)N(Nc3ccccc3)C3=C2C(=O)CC(C)(C)C3)cc1C (stereo unspecified)	–	–	101.5	61.5	–
C[C@@H]1CN(Cc2cn(C)nc2-c2cccc(Cl)c2)C[C@H](C)O1	–	–	–	–	·
CCCC(C(=O)NC1CCCC1)N(C(=O)Cn1nnc(-c2ccc(C)o2)n1)c1ccccc1OC (stereo unspecified)	–	–	–	53	–
O=C(O)c1cc(N=Cc2c(O)c3ccccc3oc2=O)ccc1O	–	·	·	·	·
CCOC(=O)C1=C(C)N(c2ccccc2)C(=O)/C1=C\c1ccc(O)c(OC)c1	–	–	–	54.9	59.6
COc1ccccc1CCn1c(N)c(C#N)c2nc3ccccc3nc21	56	–	140	80	–
CC(C)Sc1nc2sc(-c3ccccc3)cc2c(=O)n1N	·	–	–	–	·
O=C(NC1CCCc2ccccc21)C1CCC(CNS(=O)(=O)c2cccc3nsnc23)CC1 (stereo unspecified)	?	–	–	83.1	–
CCN1C(=O)/C(=C2\SC(=S)N(CCCOC)C2=O)c2ccccc21	–	–	–	–	·
COc1ccc(OC)c(-n2c(SCC(=O)Nc3cccc(S(N)(=O)=O)c3)nc3ccccc3c2=O)c1	–	–	–	–	·
SMILES	RanGTP-Imp inh	Hck Nef HTS	Runt-SMMHC FRET	Runt-CBFb FRET	RUNX1 CBFb TR
Cc1cc(N2C(=O)C=CC2=O)c([N+](=O)[O-])cc1C	·	–	–	53	–
Cc1cc(C)c2c(N)c(C(=O)Nc3nccs3)sc2n1	–	–	–	55.7	–
O=C(NNC1=C(C(=O)C(F)(F)F)CCC1)c1ccc(Cl)cc1	–	–	–	77	–
O=C(NCC1CCCO1)C1CC1(c1ccccc1)c1ccccc1 (stereo unspecified)	–	–	–	–	·
Cc1ccc(-c2noc(CN3C(C)CCCC3C)n2)cc1 (stereo unspecified)	–	–	–	84.0	–
CCOc1ccccc1N1CCN(C(=O)CCCc2nc3ccccc3s2)CC1	–	–	–	–	·
CN1CCN(C(=S)c2ccc(Br)cc2)CC1	?	–	–	50.2	–
NS(=O)(=O)c1cc(C(=O)OCC(=O)Nc2ccc(N3CCCCC3)cc2)ccc1Cl	–	–	–	81	–
NS(=O)(=O)c1ccc(NC(=S)NC2CCCC2)cc1	–	–	–	54.8	–
CCOC(=O)c1sc(-c2ccc(Cl)cc2)nc1O	–	–	–	–	·
Cc1ccc(CN2CCN(Cc3cc4ccccc4o3)CC2CCO)cc1 (stereo unspecified)	–	·	·	·	·
O=C(Nc1ccc(F)cc1Cl)C1CCN(C(=O)Nc2ccccc2)CC1	–	·	·	·	·
CSc1ccc(C(=S)N2CCN(C)CC2)cc1	–	–	–	54.5	–
COc1ccc(-n2nnnc2Sc2ccc(S(=O)(=O)N3CCOCC3)cn2)cc1	–	·	–	57	–
COc1cc2c(C#N)c(N3CCN(C)CC3)nc(N)c2c(N)n1	–	–	–	–	·
CCOC(=O)c1cc2c(=O)n3ccccc3nc2n(CC2CCCO2)c1=NC(=O)/C=C/c1ccccc1 (stereo unspecified)	–	–	86	81	–
Cc1cccn2c(NC(=O)c3cccs3)c(-c3ccccc3)nc12	–	–	–	–	·
COc1ccc(CN(Cc2cccnc2)S(=O)(=O)c2ccc(-n3cnnn3)c(OC)c2)cc1	–	·	·	·	·
O=C(Nc1ccccc1)C1=C(c2ccccc2)S(=O)(=O)CCS1(=O)=O	–	–	–	52	–
O=C(Oc1ccc(/C=N/Nc2ccccc2)cc1)c1ccccc1	–	–	–	–	·
Cc1ccc(Cn2c(SCCN3CCCCC3)nc3c2c(=O)[nH]c(=O)n3C)cc1	–	–	–	50	–
Cc1cc(NC(=O)c2ccco2)ncc1NC(=O)CCc1ccccc1	–	–	–	–	·
O=C(NCc1ccc(F)cc1)c1noc2c1CCCCC2	–	–	–	–	·
Cc1ccc(C(=O)Cn2nnc(-c3cccs3)n2)cc1	–	–	–	–	·
O=C1c2ccncc2C(=O)N1Cc1cccc(Cl)c1	–	–	–	–	·
SMILES	RanGTP-Imp inh	Hck Nef HTS	Runt-SMMHC FRET	Runt-CBFb FRET	RUNX1 CBFb TR
CCNC(=S)N(Cc1cc2cc(C)ccc2[nH]c1=O)C1CCCC1	–	–	–	57.7	–
O=C(C#Cc1cccc([N+](=O)[O-])c1)c1ccccc1	–	–	–	51.1	–
CCOC(=O)c1cc2c(=O)n3ccccc3nc2n(Cc2ccco2)c1=NC(=O)c1ccc(OC)cc1OC	29	–	86	70	52
O=C(Nc1cccc(O)c1)N1CCOCC1	–	–	–	–	·
CCOC(=O)C1(Cc2ccc(OC)cc2)CCN(C(=O)c2cncs2)CC1	–	–	–	53.9	–
COCCN(C(=S)Nc1c(C)cc(C)cc1C)C(C)c1cccnc1 (stereo unspecified)	?	–	–	51.3	–
Cc1cccn2c(=O)c3cc(C(=O)NCCCN4CCOCC4)n(C)c3nc12	·	·	–	–	·
COc1cc2oc3ccc(C#Cc4ccccn4)cc3c(=O)c2cc1OC	–	·	·	·	·
COc1cc(/C=C2/C(=O)NN(c3ccc(Cl)cc3)C2=O)cc(OC)c1O	–	·	·	·	·
CCN(CC)S(=O)(=O)c1cccc(C(=O)NC(Cc2c[nH]c3ccccc23)c2nnc3n2CCC3)c1 (stereo unspecified)	–	–	–	–	·
O=C(O)CCc1ccc(-c2ccc(F)cc2)n1CC1CCCO1 (stereo unspecified)	–	–	–	–	·

Source: PubChem (several laboratories)
